Screening data deposited in PubChem by Johns Hopkins Ion Channel Center.
TRPC4 inh: inhibitors of mouse TRPC4 channel | B-score at 10 µM | 300,000 compounds, 0.39% hits | AID 2247 | Q9QUQ5 | HEK293 TRPC4beta/mu-opioid, DAMGO-evoked Fluo4 calcium flux; hits give low values;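 active = B-score over 3 SD under the library average, no early fluorescence shift, positive overall ratio signal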
Target sequence (Q9QUQ5 whole entry, looked up): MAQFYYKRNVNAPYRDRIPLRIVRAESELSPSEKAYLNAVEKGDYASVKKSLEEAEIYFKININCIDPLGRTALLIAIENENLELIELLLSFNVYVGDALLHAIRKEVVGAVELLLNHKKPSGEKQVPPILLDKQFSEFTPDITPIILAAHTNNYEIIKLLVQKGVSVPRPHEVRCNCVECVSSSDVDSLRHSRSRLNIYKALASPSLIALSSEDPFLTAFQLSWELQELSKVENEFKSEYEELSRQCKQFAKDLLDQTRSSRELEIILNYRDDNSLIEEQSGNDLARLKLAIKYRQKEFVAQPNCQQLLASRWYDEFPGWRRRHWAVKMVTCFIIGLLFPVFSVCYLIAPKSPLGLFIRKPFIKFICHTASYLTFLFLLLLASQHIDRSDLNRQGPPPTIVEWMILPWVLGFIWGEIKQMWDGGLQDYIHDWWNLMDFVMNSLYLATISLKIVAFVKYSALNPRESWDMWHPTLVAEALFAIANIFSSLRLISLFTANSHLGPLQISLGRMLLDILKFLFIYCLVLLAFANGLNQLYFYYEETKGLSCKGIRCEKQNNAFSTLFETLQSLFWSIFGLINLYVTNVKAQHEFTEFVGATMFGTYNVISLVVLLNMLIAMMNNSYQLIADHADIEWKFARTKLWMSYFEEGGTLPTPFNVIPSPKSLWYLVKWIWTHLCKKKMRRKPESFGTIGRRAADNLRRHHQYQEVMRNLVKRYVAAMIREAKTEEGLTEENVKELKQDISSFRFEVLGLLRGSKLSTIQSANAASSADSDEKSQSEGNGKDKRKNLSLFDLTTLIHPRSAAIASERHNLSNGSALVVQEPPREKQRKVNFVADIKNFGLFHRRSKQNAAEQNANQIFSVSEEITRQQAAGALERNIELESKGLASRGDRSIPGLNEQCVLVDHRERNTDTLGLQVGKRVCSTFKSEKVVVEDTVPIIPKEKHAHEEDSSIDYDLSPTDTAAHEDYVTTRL
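Test system – stable TRPC4beta/mu-opioid receptor HEK293 cells · Probe or stimulus – DAMGO, a submaximal dose followed by a maximal one · Dosing – one concentration per compound · Signal – Fluo4 calcium fluorescence by kinetic imaging, 5 s 1 Hz baseline · Evaluation – per-well B score of integrated baseline-normalized Fluo4 ratio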
TRPC4 potent: TRPC4 (mouse) allosteric potentiation; 310,000 compounds, 0.42% hits; B-score at 10 µM; HEK293 TRPC4beta/mu-opioid, DAMGO EC20, Fluo-4 Ca2+ flux; hits give high values;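 active = B-score of calcium response area above 5 SD of library B-scores, with initial fluorescence ratio within 5 SD of library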;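 also: B-score of integrated fluorescence ratio over time as area under calcium response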
TRPC6 inhibitor: blocks the mouse TRPC6 cation channel; Q61143; HEK293-TRPC6, membrane potential dye, ACh-evoked depolarization; hits give low values; B-score at 10 µM; 310,000 compounds, 1.1% hits;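 active = B-score under library mean minus 3 SD, initial fluorescence not abnormally high, positive integrated signal ratio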;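 also: B-score derived from integrated fluorescence ratio over the kinetic read; more negative B-score means stronger inhibition of depolarization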
Kir21 block: blocks the mouse Kir2.1 inward-rectifier potassium channel; HEK293-Kir2.1, FluxOR thallium flux fluorescence; hits give low values; B-score at 10 µM; 310,000 compounds, 0.85% hits; AID 1672;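 active = fluorescence ratio B-score at or below minus 3 SD of library scores, with starting-brightness B-score within 2 SD, cut at about -4.2 in these data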;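 also: channel flux triggered by added potassium and thallium sulfate stimulus; B-score of peak minus minimum fluorescence over baseline after thallium stimulus; more negative B-score means stronger Kir2.1 block with less thallium influx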
TRPC4 act: TRPC4 (mouse) channel activation. B-score at 10 µM. AID 2237. 310,000 compounds, 0.49% hits. HEK293 TRPC4beta/mu-opioid, Fluo4 calcium fluorescence; hits give high values. Q9QUQ5;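 active = B-score above 5 SD of library B-scores, and initial fluorescence ratio not above library mean plus 5 SD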;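 also: positive B-score marks a calcium rise read as TRPC4 activation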
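Assay system – TRPC4beta and mu-opioid receptor HEK293 stable cells · Measured by – Fluo4 fluorescence, kinetic · Schedule – dye loading 45 min room temperature, 110 s kinetic read · Read-out – B-scored integrated calcium fluorescence ratio · Controls – buffer and maximal DAMGO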
TRPC6 act: mouse TRPC6 channel activation | Q61143 | HEK293-TRPC6 membrane potential dye fluorescence; hits give high values | B-score at 10 µM | 310,000 compounds, 0.13% hits | AID 2550;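 active = B-score of the integrated fluorescence ratio above library mean plus 3 SD, and starting fluorescence ratio within library mean plus 5 SD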;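 also: higher score means more depolarization so channel activation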
TRPC4 spec 2: second selectivity test of TRPC6 inhibitors: effect on mouse TRPC4; inhibition, % at 10 µM; shares compounds with TRPC6 inhibitor; 920 compounds, 42% hits; HEK293 TRPC4/MOR, membrane potential dye fluorescence; channel activated by saturating DAMGO dose;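 active = compounds whose fluorescence signal differed from control wells by over 3 SD, either direction, in both duplicate plates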
TRPC4 spec: tests whether TRPC6 inhibitors also affect mouse TRPC4; shares compounds with TRPC6 inhibitor; HEK293 TRPC4/mu-opioid, membrane potential fluorescence; 920 compounds, 61% hits; AID 2777; activity change, negative = inhibition, % at 10 µM;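 active = rise or fall in signal beyond 3 SD of buffer-only wells in both replicate plates, either sign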;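 also: integrated kinetic ratio of fluorescence range over baseline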
HEK293 MPD ctr 2-1: second counter-screen for TRPC6 inhibitors: parental HEK293 cells; 920 compounds, 31% hits; signal change vs control, % at 10 µM; AID 2779; shares compounds with TRPC6 inhibitor; parental HEK293 membrane potential dye fluorescence; maximal acetylcholine challenge after compound addition;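 active = membrane potential signal moving either way by over 3 SD of the maximum-effect control, in both duplicate plates, meaning non-specific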
HEK293 MPD ctr-1: parental HEK293 nonspecific activity of TRPC6 inhibitors; shares compounds with TRPC6 inhibitor; parental HEK293 membrane potential dye fluorescence; membrane potential signal change, % at 10 µM; 920 compounds, 60% hits; AID 2780;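 active = membrane potential signal shifting up or down by more than 3 SD of buffer-only wells, on both duplicate plates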
HEK293 MPD ctr-2: parental HEK293 nonspecific activity of TRPC6 modulators | membrane potential dye fluorescence | 2,400 compounds, 51% hits | membrane potential signal change, % at 10 µM | shares compounds with TRPC6 inhibitor | AID 488924;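 active = membrane potential signal moves up or down beyond 5 SD from buffer-only wells, on both duplicate plates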
HEK293 MPD ctr 2-2: second counter-screen for TRPC6 modulators: effect in parental HEK293 cells. membrane potential dye fluorescence; after compound, maximal acetylcholine stimulation. shares compounds with TRPC6 inhibitor. AID 488926. inhibition, % at 10 µM. 2,400 compounds, 14% hits;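 active = membrane potential signal drops by more than 5 SD from the mean control signal, in both duplicate plates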;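 also: plate controls were acetylcholine ECmax control wells for no effect and buffer only wells for full effect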
TRPC4/MOR mod: mouse TRPC4 off-target activity of TRPC6 modulators. shares compounds with TRPC6 inhibitor. HEK293 TRPC4/mu-opioid, membrane potential fluorescence. percent change from control (negative = decrease, positive = increase), % at 10 µM. 2,400 compounds, 69% hits;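 active = membrane potential signal moved up or down beyond 5 SD of buffer control wells, in both duplicate plates, actives on both sides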;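 also: plate controls were assay buffer wells for no effect and DAMGO maximal-effect wells for full effect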
TRPC4/MOR inh 2: second check of whether TRPC6 modulators also affect mouse TRPC4; inhibition, % at 10 µM; 2,400 compounds, 55% hits; HEK293 TRPC4/mu-opioid, membrane potential dye fluorescence; stimulated with maximal-effect DAMGO; AID 488928; shares compounds with TRPC6 inhibitor;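 active = drop in membrane potential signal beyond 5 SD of the control wells in both duplicate plates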;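 also: TRPC4 counter screen for TRPC6 hits run under conditions tuned for TRPC6 not TRPC4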
TRPC6 block conf: confirmation of mouse TRPC6 inhibitors; 3,300 compounds, 43% hits; inhibition, % at 10 µM; AID 488960; shares compounds with TRPC6 inhibitor; HEK293-TRPC6, membrane potential dye, ACh-evoked depolarization;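 active = fluorescence ratio falls more than 5 SD below the full-stimulation control mean, in both duplicate runs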;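 also: integrated fluorescence ratio of peak minus minimum over baseline after agonist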
TRPC6 act conf: mouse TRPC6 activator confirmation; activation, % at 10 µM; shares compounds with TRPC6 inhibitor; AID 488961; HEK293-TRPC6 membrane potential dye fluorescence, FDSS; 2,800 compounds, 11% hits;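 active = ratio signal rise beyond 5 SD above unstimulated control wells' mean, seen in both duplicate runs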;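 also: plate controls were buffer EC0 wells for no effect and acetylcholine ECmax response for full effect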
Starred values were filed as active, the others as inactive; i = inactive; nt = not tested or not shown; ! = not confirmed by another sample. Shown are actives, neighbours in structure and some others; about 3% of the full set was active somewhere.

SMILES | TRPC4 inh | TRPC4 potent | TRPC6 inhibitor | Kir21 block | TRPC4 act | TRPC6 act | HEK293 MPD ctr-2 | HEK293 MPD ctr 2-2 | TRPC4/MOR mod | TRPC4/MOR inh 2 | TRPC6 block conf | TRPC6 act conf | others
CC1(C)NC(=O)N(CCCCOc2ccc3ccccc3c2Cl)C1=O | i | i | i | 2 | i | i | nt | nt | nt | nt | nt | nt
COc1ccccc1/C=N/NC(=O)CC(=O)NCCc1ccccc1 | i | i | i | 0 | i | i | nt | nt | nt | nt | nt | nt
CCOC(=O)c1c(NC(=O)CSc2nnc(C)c(=O)[nH]2)sc(C)c1-c1ccc(C)cc1 | i | i | i | 0.03 | i | 14* | 136%* | i | 36%* | i | i | 86%*
NC(=O)c1cccc(CS(=O)(=O)c2ccc(Cl)cc2)c1 | i | i | i | -2.7 | i | i | nt | nt | nt | nt | nt | nt
CCOC(=O)C1=C(O)c2ccccc2C(=O)/C1=C\c1ccc(CC)cc1 | i | i | i | -3 | i | 15* | 552%* | i | 130%* | i | i | 182%*
COc1ccc(/C(C)=N/NC(=S)NCCc2ccccc2)c(O)c1 | i | i | i | 0.36 | i | i | nt | nt | nt | nt | nt | nt
N=c1sccn1CC(=O)Nc1cc(Cl)ccc1Oc1ccccc1 | i | i | -9.6* | -4.8* | i | i | nt | nt | nt | nt | 69%* | i | TRPC4 spec 2=24%*;TRPC4 spec=i;HEK293 MPD ctr 2-1=i;HEK293 MPD ctr-1=i
N=c1c2c(n(Cc3ccccc3)c3c1CCC3)CCC2 | -6* | i | -7.6* | 0.6 | i | i | nt | nt | nt | nt | 65%* | i | TRPC4 spec 2=68%*;TRPC4 spec=-24%*;HEK293 MPD ctr 2-1=20%*;HEK293 MPD ctr-1=-394%*
O=C(Nc1ccc(S(=O)(=O)Nc2ncccn2)cc1)C(F)(F)F | i | i | i | -0.53 | i | i | nt | nt | nt | nt | nt | nt
COc1cccc(-c2nc3ccc(C(=O)NC(C)Cc4cccnc4)cc3o2)c1 (stereo not drawn) | i | i | i | -0.01 | i | i | nt | nt | nt | nt | nt | nt
CCOC(=O)C1CCCNC1=O (stereo not drawn) | i | i | i | 1.2 | i | i | nt | nt | nt | nt | nt | nt
CC(=O)OCCc1c2ccccc2c(CCCN(C)C)c2ccccc12 | i | i | -6.1* | -0.86 | i | i | -87%* | i | -18%* | 67%* | 48%* | i
